Data on two compounds can be found in ChEMBL document CHEMBL3091309, “A CD4 mimic as an HIV entry inhibitor: pharmacokinetics” (Bioorg Med Chem, 2013).

The subject of data set [1] is Plasma. Put plainly: Adsorption in rhesus monkey plasma at 1 mg/ml after 1 hr followed by plasma addition by HPLC analysis. In kind it is ADME, cell-free, Macaca mulatta. The essentials: (§1)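 Macaque whole blood (1.0 mL) spiked with 2-HCl in saline (5 mg/mL stock, 0.25 mL), incubated 37°C for 0, 1 or 2 h. Plasma and blood cells separated by centrifugation; cells brought to 1.0 mL with PBS, and an aliquot sonicated. In the re-addition arm, plasma was added to 1 h cells and incubated 1 h more. MeOH-extracted supernatants, phenol internal standard 600 µg/mL final, analyzed by HPLC.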

A short description of data set [2]: Adsorption in rhesus monkey blood cells assessed as YYA-021 level at 1 mg/ml after 1 hr followed by plasma addition by HPLC analysis. In kind it is ADME, cell-based, Macaca mulatta. The essentials:
as §1

Data set [3] can be described thus: Adsorption in rhesus monkey blood cells at 1 mg/ml after 1 hr by HPLC analysis. The data set is classed as ADME, cell-based, Macaca mulatta. In outline: as §1
The subject of data set [4] is Plasma. Briefly: Adsorption in rhesus monkey plasma assessed as YYA-021 level at 1 mg/ml after 1 hr followed by plasma addition by HPLC analysis. The data set is classed as ADME, cell-free, Macaca mulatta. In outline: as §1
Data set [5] is described as follows: Adsorption in rhesus monkey blood cells assessed as YYA-021 level at 1 mg/ml after 1 hr by HPLC analysis. In kind it is ADME, cell-based, Macaca mulatta. In outline:
as §1

Data set [6] can be described thus: Plasma concentration in rhesus monkey at 13.4 mg/kg, iv after 24 hrs by HPLC analysis. Details: dose 13.4 mg/kg, route intravenous. In kind it is ADME, organism-based, Macaca mulatta. The essentials: (§2)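 Macaque given 70.6 mg 2-HCl in 30 mL 0.1 M sodium phosphate buffer with NaCl, pH 7.4, by cephalic vein injection. Blood (3.0 mL) taken at 0, 0.5, 1, 2, 4 and 24 h, and plasma stored at -80°C. Plasma extracted with MeOH and spiked with phenol (150 µg/mL final). Quantified by HPLC on a 20–35% CH3CN (0.1% TFA) gradient over 30 min.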

The subject of data set [7] is Rhesus monkey. Put plainly: Toxicity in rhesus monkey assessed as prolonged PR interval in electrocardiogram at 70.6 mg, iv. The data set is classed as organism-based, Macaca mulatta. The following applies: in vivo.
The subject of data set [8] is Rattus norvegicus. Put plainly: Toxicity in Jcl:Sprague-Dawley rat assessed as change in body weight at 5 mg/kg, iv after 2 weeks relative to control. To be noted: in vivo, 336 h. In kind it is organism-based. Set-up: dose 5 mg/kg, route intravenous.
The nature of data set [9]: Adsorption in rhesus monkey blood cells at 1 mg/ml after 2 hrs by HPLC analysis. In kind it is ADME, cell-based, Macaca mulatta. The essentials: as §1
Data set [10] is described as follows: Plasma concentration in rhesus monkey at 13.4 mg/kg, iv after 4 hrs by HPLC analysis. In kind it is ADME, organism-based, Macaca mulatta. Set-up: dose 13.4 mg/kg, route intravenous. The essentials:
as §2

The nature of data set [11]: Plasma concentration in rhesus monkey at 13.4 mg/kg, iv after 2 hrs by HPLC analysis. In kind it is ADME, organism-based, Macaca mulatta. Set-up: dose 13.4 mg/kg, route intravenous. In outline:
as §2

Data set [12] in a line: Adsorption in rhesus monkey blood cells at 1 mg/ml measured immediately by HPLC analysis. The data set is classed as ADME, cell-based, Macaca mulatta. The essentials: as §1
Data set [13] relates to Plasma. Briefly: Adsorption in rhesus monkey plasma at 1 mg/ml measured immediately by HPLC analysis. The data set is classed as ADME, cell-free, Macaca mulatta. In outline: as §1
Data set [14] relates to Plasma. Put plainly: Adsorption in rhesus monkey plasma assessed as YYA-021 level at 1 mg/ml measured immediately by HPLC analysis. The data set is classed as ADME, cell-free, Macaca mulatta. The essentials: as §1
Data set [15] concerns Plasma. Briefly: Adsorption in rhesus monkey plasma assessed as YYA-021 level at 1 mg/ml after 1 hr by HPLC analysis. In kind it is ADME, cell-free, Macaca mulatta. The essentials:
as §1

Data set [16] relates to Rattus norvegicus. Put plainly: Toxicity in iv dosed Jcl:Sprague-Dawley rat assessed as renal and hepatic dysfunction. In kind it is organism-based. The following applies: in vivo.
Data set [17] is described as follows: Plasma concentration in Jcl:Sprague-Dawley rat at 14 mg/kg, iv after 240 mins by HPLC analysis. The data set is classed as ADME, organism-based. Set-up: dose 14 mg/kg, route intravenous. The essentials:
(§3)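 6-week-old Jcl:SD rats given 2.5 mg 2-HCl in 1.0 mL saline by tail-vein injection. Tail-vein blood drawn at 15, 30, 45, 60, 120 and 240 min and centrifuged to plasma. Plasma stored at -80°C, mixed with phenol internal standard (62.5 µg/mL final), filtered and quantified by HPLC. Standard curve from peak-area ratio to phenol.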

Data set [18] can be described thus: Plasma concentration in Jcl:Sprague-Dawley rat at 14 mg/kg, iv after 15 mins by HPLC analysis. In kind it is ADME, organism-based. Details: dose 14 mg/kg, route intravenous. The essentials: as §3
The nature of data set [19]: Plasma concentration in Jcl:Sprague-Dawley rat at 14 mg/kg, iv after 60 mins by HPLC analysis. The data set is classed as ADME, organism-based. Set-up: dose 14 mg/kg, route intravenous. In outline:
as §3

Data set [20] in a line: Adsorption in rhesus monkey blood cells assessed as YYA-021 level at 1 mg/ml after 2 hrs by HPLC analysis. In kind it is ADME, cell-based, Macaca mulatta. In outline: as §1
Data set [21] in a line: Plasma concentration in rhesus monkey at 13.4 mg/kg, iv after 0.5 hrs by HPLC analysis. The data set is classed as ADME, organism-based, Macaca mulatta. Set-up: dose 13.4 mg/kg, route intravenous. In outline: as §2
Data set [22] deals with Rhesus monkey. Briefly: Toxicity in iv dosed rhesus monkey. In kind it is organism-based, Macaca mulatta. To be noted: in vivo.
The subject of data set [23] is Plasma. Briefly: Adsorption in rhesus monkey plasma at 1 mg/ml after 2 hrs by HPLC analysis. The data set is classed as ADME, cell-free, Macaca mulatta. The essentials: as §1
Data set [24] concerns Plasma. Briefly: Plasma concentration in rhesus monkey at 13.4 mg/kg, iv measured immediately by HPLC analysis. The data set is classed as ADME, organism-based, Macaca mulatta. Details: dose 13.4 mg/kg, route intravenous. To be noted: in vivo. The essentials: as §2
Data set [25] can be described thus: Adsorption in rhesus monkey blood cells assessed as YYA-021 level at 1 mg/ml measured immediately by HPLC analysis. In kind it is ADME, cell-based, Macaca mulatta. In outline: as §1
The nature of data set [26]: Adsorption in rhesus monkey blood cells at 1 mg/ml after 1 hr followed by plasma addition by HPLC analysis. The data set is classed as ADME, cell-based, Macaca mulatta. In outline: as §1
Data set [27] in a line: Plasma concentration in Jcl:Sprague-Dawley rat at 14 mg/kg, iv after 45 mins by HPLC analysis. The data set is classed as ADME, organism-based. Details: dose 14 mg/kg, route intravenous. The essentials:
as §3

Data set [28] can be described thus: Plasma concentration in Jcl:Sprague-Dawley rat at 14 mg/kg, iv after 30 mins by HPLC analysis. The data set is classed as ADME, organism-based. Details: dose 14 mg/kg, route intravenous. The essentials:
as §3

Data set [29] concerns Rhesus monkey. Briefly: Toxicity in rhesus monkey assessed as mydriasis at 70.6 mg, iv. In kind it is organism-based, Macaca mulatta. The following applies: in vivo.
For data set [30], the system named is Plasma. Briefly: Adsorption in rhesus monkey plasma at 1 mg/ml preincubated for 1 hr followed by plasma addition measured after 1 hr by HPLC analysis. In kind it is ADME, cell-free, Macaca mulatta. The essentials:
as §1

Data set [31] deals with Rhesus monkey. Put plainly: Toxicity in rhesus monkey assessed as prolonged PR interval in bradycardia at 70.6 mg, iv. In kind it is organism-based, Macaca mulatta. To be noted: in vivo.
The nature of data set [32]: Plasma concentration in rhesus monkey at 13.4 mg/kg, iv after 1 hr by HPLC analysis. The data set is classed as ADME, organism-based, Macaca mulatta. Set-up: dose 13.4 mg/kg, route intravenous. In outline:
as §2

The subject of data set [33] is Plasma. Put plainly: Adsorption in rhesus monkey plasma at 1 mg/ml after 1 hr by HPLC analysis. The data set is classed as ADME, cell-free, Macaca mulatta. In outline:
as §1

For data set [34], the system named is Plasma. Put plainly: Adsorption in rhesus monkey plasma assessed as YYA-021 level at 1 mg/ml preincubated for 1 hr followed by plasma addition measured after 1 hr by HPLC analysis. In kind it is ADME, cell-free, Macaca mulatta. The essentials:
as §1

The subject of data set [35] is Rattus norvegicus. Briefly: Volume of distribution in Jcl:Sprague-Dawley rat at 14 mg/kg, iv by HPLC analysis. The data set is classed as ADME, organism-based. Details: dose 14 mg/kg, route intravenous. To be noted: in vivo. The essentials: (§4)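 Jcl:SD rats (6 weeks old) dosed iv via tail vein with 2.5 mg 2-HCl in 1.0 mL saline. Plasma sampled from 15 to 240 min and assayed by HPLC with phenol internal standard. Parameters derived from the plasma concentration–time course.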

The nature of data set [36]: Half life in rhesus monkey at 13.4 mg/kg, iv by HPLC analysis. In kind it is ADME, organism-based, Macaca mulatta. Set-up: dose 13.4 mg/kg, route intravenous. The following applies: in vivo. In outline: (§5)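 Dosed by cephalic vein injection in 30 mL 0.1 M sodium phosphate buffer with NaCl, pH 7.4. Blood (3.0 mL) was drawn at 0, 0.5, 1, 2, 4 and 24 h. Plasma was separated and stored at -80°C, then MeOH-extracted. Supernatant was spiked with phenol internal standard (final 150 µg/mL) and filtered for HPLC, quantified against a peak-area-ratio calibration curve.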

Data set [37] is described as follows: Half life in Jcl:Sprague-Dawley rat at 2.5 mg, iv by HPLC analysis. To be noted: in vivo.
A short description of data set [38]: Volume of distribution in rhesus monkey at 13.4 mg/kg, iv after 24 hrs by HPLC analysis. The data set is classed as ADME, organism-based, Macaca mulatta. To be noted: in vivo. Set-up: dose 13.4 mg/kg, route intravenous. The essentials: as §5
Data set [39] is described as follows: Initial plasma concentration in Jcl:Sprague-Dawley rat at 14 mg/kg, iv by HPLC analysis. In kind it is ADME, organism-based. Set-up: dose 14 mg/kg, route intravenous. In outline: as §4
A short description of data set [40]: Initial plasma concentration in rhesus monkey at 13.4 mg/kg, iv. The data set is classed as ADME, organism-based, Macaca mulatta. Details: dose 13.4 mg/kg, route intravenous. In outline:
as §5

For `Cc1ccc(NC(=O)C(=O)NC2CC(C)(C)NC(C)(C)C2)cc1.Cl`, the Activity with Plasma [1] was 102.9 µg/mL; in data set [2], 17.9 µg/mL; in data set [3] it was 74.8 µg/mL; with Plasma [4], 92.4 µg/mL; in [5] it was 67.2 µg/mL; in the data set with Rhesus monkey [7] it was “Toxic”. In addition, the Activity result in the data set on Rattus norvegicus [8] was “Non-toxic”; in [9], 68 µg/mL; in data set [12], 71.5 µg/mL; in the data set with Plasma [13], 133.7 µg/mL; in the data set with Plasma [14], 120 µg/mL; in the data set with Plasma [15], 102 µg/mL. Further, the Activity in data set [20] is 61 µg/mL; with Plasma [23], 105 µg/mL; in [25], 64.2 µg/mL; in data set [26], 19.9 µg/mL; with Rhesus monkey [29], “Toxic”; in the data set with Plasma [30], 51.2 µg/mL. Also, the Activity result was “Toxic” in the data set on Rhesus monkey [31], 113.6 µg/mL with Plasma [33] and 46 µg/mL in the data set with Plasma [34]. The compound further returned a concentration at 24 h in [6] of 415 ng/mL. Also, the concentration at 4 h in [10] worked out at 392 ng/mL; in [17], 1120 ng/mL. This compound showed a concentration at 2 h in data set [11] of 1090 ng/mL. Besides, the MTD in the data set on Rattus norvegicus [16] was found to be 2.5 mg; in the data set with Rhesus monkey [22], 35.3 mg. The concentration at 0.25 h in [18] is 6010 ng/mL. Also, the concentration at 1 h came out at 620 ng/mL in data set [19] and 1260 ng/mL in data set [32]. The concentration at 0.5 h in [21] is 1330 ng/mL; in data set [28] it was 2100 ng/mL. The compound further showed a Cp in the data set with Plasma [24] of 149 ng/mL. Moreover, the concentration at 0.75 h in data set [27] came to 1510 ng/mL.
As for `Cc1ccc(NC(=O)C(=O)NC2CC(C)(C)NC(C)(C)C2)cc1`, the Vd with Rattus norvegicus [35] worked out at 145 mL; in data set [38], 47.1 L. For the same compound, the values for the half-life in data set [36] and in data set [37] were 98.4 min and 8.46 min, respectively. In addition, the C0 amounted to 17300 ng/mL in data set [39] and 1500 ng/mL in [40].

Usually Vd stands for a proportionality between amount in the body and measured concentration, not a real space. By half-life is commonly meant how long it takes for the measured level to halve.
